Results from ChEMBL document CHEMBL3259628, “Discovery of novel 2-((pyridin-3-yloxy)methyl)piperazines as α7 nicotinic acetylcholine receptor modulators for the treatment of inflammatory disorders” (J Med Chem, 2014).
Calls of active or inactive are those of the source. No cut-off for these calls is given here.

Tests used:
[1] = biological target: T1, Neuronal acetylcholine receptor; alpha4/beta2 (Homo sapiens, UniProt P17787+P43681); experiment: Agonist activity at alpha4beta2 nAChR (unknown origin)
T1 sequence (P17787 whole entry): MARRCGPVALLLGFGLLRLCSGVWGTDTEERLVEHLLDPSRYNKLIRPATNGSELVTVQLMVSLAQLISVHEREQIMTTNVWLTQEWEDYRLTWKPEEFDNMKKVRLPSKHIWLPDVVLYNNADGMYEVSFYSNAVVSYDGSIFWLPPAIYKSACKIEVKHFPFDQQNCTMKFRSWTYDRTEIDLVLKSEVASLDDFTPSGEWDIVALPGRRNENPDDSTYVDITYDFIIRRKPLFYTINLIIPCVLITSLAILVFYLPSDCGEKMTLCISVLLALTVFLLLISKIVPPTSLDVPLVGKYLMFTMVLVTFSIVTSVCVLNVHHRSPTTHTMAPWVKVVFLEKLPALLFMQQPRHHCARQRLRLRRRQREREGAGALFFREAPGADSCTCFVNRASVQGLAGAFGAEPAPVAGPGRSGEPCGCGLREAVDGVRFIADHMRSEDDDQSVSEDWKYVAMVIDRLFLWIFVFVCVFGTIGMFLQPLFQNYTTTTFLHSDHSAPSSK
T1 sequence (P43681 whole entry): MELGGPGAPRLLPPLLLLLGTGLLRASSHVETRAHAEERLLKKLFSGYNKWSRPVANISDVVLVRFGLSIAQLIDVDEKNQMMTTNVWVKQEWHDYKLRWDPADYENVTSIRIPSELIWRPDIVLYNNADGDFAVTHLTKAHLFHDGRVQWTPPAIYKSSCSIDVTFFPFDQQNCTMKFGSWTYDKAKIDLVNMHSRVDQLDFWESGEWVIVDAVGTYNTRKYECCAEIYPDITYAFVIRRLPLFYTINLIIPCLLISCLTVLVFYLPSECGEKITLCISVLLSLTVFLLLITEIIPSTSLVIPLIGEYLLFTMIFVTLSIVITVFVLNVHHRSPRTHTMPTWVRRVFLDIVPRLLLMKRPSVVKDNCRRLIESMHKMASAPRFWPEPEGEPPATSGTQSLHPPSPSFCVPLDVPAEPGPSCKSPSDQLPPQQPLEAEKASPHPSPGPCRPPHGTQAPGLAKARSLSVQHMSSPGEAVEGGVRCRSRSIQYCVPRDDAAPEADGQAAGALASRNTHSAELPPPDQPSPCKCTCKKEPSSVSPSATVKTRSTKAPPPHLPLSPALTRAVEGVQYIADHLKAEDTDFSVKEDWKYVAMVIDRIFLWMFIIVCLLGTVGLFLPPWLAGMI

[2] = biological target: Neuronal acetylcholine receptor subunit alpha-7 (Rattus norvegicus, UniProt Q05941); experiment: Inhibition of biotinylated alpha-bungarotoxin binding to alpha7 nAChR in rat PC12 cells by FACS analysis; type: cell-based, PC-12
Sequence of Neuronal acetylcholine receptor subunit alpha-7 (Rattus norvegicus, UniProt Q05941) (Q05941 whole entry): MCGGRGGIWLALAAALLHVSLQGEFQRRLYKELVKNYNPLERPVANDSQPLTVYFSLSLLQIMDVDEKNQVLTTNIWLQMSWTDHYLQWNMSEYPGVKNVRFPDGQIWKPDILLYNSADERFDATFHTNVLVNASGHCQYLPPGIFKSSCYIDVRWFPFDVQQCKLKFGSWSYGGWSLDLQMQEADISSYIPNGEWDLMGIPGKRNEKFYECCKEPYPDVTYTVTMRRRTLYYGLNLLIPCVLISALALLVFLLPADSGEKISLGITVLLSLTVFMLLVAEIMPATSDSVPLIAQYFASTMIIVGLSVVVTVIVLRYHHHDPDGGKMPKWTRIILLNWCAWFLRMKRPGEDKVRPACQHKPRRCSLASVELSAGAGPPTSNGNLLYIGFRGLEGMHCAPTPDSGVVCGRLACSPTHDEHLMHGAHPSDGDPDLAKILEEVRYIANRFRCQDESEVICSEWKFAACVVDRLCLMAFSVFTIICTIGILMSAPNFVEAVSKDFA
Procedure, shortened: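 Rat PC12 cells in binding buffer (PBS, 1.0% FBS, 0.02% sodium azide), 0.1% DMSO; biotinylated α-bungarotoxin 10 nM final, 1 h at room temperature; nonspecific binding defined with 1.5 μM unlabeled toxin. After washing, phycoerythrin-streptavidin 1.0 μg/mL final, 15 min in the dark; read by FACS. Screened at 10 and 1 μM, then eight-point 3-fold dilution IC50; mean of two or more experiments.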

[3] = biological target: T2, Neuronal acetylcholine receptor subunit alpha-7 (Homo sapiens, UniProt P36544); experiment: Agonist activity at human alpha7 nAChR expressed in Xenopus oocytes by voltage clamp method; type: cell-based
[4] = biological target: T1, Neuronal acetylcholine receptor; alpha4/beta2; experiment: Agonist activity at human alpha4beta2 nAChR expressed in Xenopus oocytes by voltage clamp method; type: cell-based
[5] = biological target: Acetylcholine receptor; alpha1/beta1/delta/gamma (Homo sapiens) (UniProt P02708+P07510+P11230+Q07001); experiment: Inhibition of alpha1beta1gammadelta nAChR (unknown origin) at 10 uM; type: protein-complex assay
Procedure, shortened: (§1)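 Receptor, ion channel and transporter binding panel run at Cerep in duplicate. Percent inhibition measured at 10 μM compound.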

[6] = biological target: T3, 5-hydroxytryptamine receptor 3A (Homo sapiens) (UniProt P46098); experiment: Inhibition of 5-HT3 receptor (unknown origin) at 10 uM; procedure, shortened: as §1
T3 sequence (whole entry): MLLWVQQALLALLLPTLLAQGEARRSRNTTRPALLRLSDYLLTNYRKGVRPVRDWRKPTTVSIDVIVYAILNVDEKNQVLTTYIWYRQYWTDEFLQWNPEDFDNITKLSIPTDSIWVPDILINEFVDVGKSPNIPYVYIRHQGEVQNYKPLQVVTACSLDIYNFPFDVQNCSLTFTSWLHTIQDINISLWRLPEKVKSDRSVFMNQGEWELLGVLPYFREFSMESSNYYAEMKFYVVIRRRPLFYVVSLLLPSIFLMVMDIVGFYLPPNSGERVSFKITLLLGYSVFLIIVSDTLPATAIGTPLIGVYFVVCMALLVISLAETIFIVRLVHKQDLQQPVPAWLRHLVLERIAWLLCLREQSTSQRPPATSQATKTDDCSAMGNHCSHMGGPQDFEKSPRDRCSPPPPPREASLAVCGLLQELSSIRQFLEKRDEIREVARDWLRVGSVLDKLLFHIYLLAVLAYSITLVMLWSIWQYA

CYP1A2 = biological target: T4, CYP1A2 (Homo sapiens, UniProt P05177); experiment: Inhibition of CYP1A2 (unknown origin) at 10 uM; type: ADME
T4 sequence (P05177 whole entry): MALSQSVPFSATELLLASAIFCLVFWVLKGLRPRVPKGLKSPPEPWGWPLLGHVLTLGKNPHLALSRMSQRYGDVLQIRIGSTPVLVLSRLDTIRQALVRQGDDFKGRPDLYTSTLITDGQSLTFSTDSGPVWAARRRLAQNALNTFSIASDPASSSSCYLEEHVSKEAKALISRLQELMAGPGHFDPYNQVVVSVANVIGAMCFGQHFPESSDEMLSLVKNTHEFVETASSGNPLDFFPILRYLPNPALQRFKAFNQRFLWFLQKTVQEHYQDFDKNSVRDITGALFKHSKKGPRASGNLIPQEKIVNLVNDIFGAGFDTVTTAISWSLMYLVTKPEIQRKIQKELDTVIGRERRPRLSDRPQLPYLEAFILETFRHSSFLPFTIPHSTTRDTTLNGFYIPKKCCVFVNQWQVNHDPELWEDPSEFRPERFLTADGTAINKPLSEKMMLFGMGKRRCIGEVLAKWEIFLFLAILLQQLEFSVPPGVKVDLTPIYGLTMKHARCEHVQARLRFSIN
Procedure, shortened: (§2)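 Each of five Cyp isoforms assayed with single probe substrates rather than a substrate cocktail. Run in duplicate at Cerep. IC50 lines come from a 5-concentration titration curve.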

CYP2C9 = CYP2C9 (Homo sapiens, UniProt P11712); experiment: Inhibition of CYP2C9 (unknown origin) at 10 uM; type: ADME; procedure, shortened: as §2
Sequence of CYP2C9 (P11712 whole entry): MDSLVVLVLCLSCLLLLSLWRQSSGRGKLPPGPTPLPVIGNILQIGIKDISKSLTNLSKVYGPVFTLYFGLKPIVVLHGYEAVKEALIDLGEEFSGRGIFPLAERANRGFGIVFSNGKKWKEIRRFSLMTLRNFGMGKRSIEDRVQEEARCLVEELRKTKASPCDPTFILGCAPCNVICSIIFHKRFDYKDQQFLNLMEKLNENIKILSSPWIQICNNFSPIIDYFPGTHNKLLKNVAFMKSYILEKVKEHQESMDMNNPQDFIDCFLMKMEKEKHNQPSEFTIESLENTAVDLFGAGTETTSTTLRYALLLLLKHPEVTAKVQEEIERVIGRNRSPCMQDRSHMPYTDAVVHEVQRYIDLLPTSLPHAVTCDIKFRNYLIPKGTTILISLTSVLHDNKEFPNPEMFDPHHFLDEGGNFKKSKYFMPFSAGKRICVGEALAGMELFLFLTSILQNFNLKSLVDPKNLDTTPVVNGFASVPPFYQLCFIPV

CYP2C19 = CYP2C19 (Homo sapiens, UniProt P33261); experiment: Inhibition of CYP2C19 (unknown origin) at 10 uM; type: ADME; procedure, shortened: as §2
Sequence of CYP2C19 (P33261 whole entry): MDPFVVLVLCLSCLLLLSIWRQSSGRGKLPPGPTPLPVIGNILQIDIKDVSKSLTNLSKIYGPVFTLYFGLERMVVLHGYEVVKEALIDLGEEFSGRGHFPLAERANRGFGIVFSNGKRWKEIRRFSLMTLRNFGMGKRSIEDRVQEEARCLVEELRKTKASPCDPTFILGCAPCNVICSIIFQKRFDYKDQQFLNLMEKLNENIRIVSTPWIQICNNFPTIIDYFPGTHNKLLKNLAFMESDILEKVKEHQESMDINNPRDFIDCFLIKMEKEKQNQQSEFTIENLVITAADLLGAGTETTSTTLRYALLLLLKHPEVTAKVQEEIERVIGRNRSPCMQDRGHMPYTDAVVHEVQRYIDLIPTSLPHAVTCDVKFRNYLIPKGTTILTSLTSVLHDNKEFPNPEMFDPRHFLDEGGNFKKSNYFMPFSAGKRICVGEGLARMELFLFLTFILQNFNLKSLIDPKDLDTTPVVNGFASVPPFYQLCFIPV

CYP2D6 = CYP2D6 (Homo sapiens, UniProt P10635); experiment: Inhibition of CYP2D6 (unknown origin) at 10 uM; type: ADME; procedure, shortened: as §2
Sequence of CYP2D6 (P10635 whole entry): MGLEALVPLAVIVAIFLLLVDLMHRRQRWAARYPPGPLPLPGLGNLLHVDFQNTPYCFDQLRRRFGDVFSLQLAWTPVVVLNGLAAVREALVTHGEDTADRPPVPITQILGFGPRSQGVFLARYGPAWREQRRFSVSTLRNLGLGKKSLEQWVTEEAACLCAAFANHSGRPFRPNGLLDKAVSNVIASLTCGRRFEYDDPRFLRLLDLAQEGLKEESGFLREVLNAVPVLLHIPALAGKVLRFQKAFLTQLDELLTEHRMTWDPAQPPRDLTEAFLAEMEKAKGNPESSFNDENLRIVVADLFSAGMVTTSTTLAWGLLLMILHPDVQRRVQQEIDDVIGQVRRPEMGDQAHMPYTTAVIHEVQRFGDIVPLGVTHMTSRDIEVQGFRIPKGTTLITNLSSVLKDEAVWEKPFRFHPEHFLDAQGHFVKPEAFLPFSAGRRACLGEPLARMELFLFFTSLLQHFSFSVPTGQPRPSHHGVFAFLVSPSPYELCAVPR

CYP3A4 = CYP3A4 (Homo sapiens, UniProt P08684); experiment: Inhibition of CYP3A4 (unknown origin) at 10 uM; type: ADME; procedure, shortened: as §2
Sequence of CYP3A4 (P08684 whole entry): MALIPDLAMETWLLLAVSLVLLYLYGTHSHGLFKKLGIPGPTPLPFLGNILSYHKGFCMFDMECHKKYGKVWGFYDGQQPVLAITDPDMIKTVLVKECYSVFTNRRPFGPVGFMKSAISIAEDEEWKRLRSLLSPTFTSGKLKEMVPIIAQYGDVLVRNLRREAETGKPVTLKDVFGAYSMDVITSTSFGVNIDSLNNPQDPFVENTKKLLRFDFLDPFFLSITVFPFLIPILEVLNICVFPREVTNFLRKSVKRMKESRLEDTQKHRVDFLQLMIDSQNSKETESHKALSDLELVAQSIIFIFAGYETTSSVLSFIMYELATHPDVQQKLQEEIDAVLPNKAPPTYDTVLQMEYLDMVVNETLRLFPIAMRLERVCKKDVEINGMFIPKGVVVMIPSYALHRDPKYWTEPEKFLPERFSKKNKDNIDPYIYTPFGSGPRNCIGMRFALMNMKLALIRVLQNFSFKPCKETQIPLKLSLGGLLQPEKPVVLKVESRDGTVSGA

[7] = biological target: Adenosine receptor A2a (Homo sapiens) (UniProt P29274); experiment: Inhibition of adenosine A2a receptor (unknown origin) at 10 uM; procedure, shortened: as §1
[8] = Half life in mouse at 1 mg/kg, iv; type: ADME, organism-based; design: dose 1 mg/kg, route intravenous; conditions: in vivo
[9] = Clearance in mouse at 1 mg/kg, iv; type: ADME, organism-based; design: dose 1 mg/kg, route intravenous; conditions: in vivo
[10] = Oral bioavailability in mouse at 5 mg/kg; type: ADME, organism-based; conditions: in vivo
[11] = Half life in mouse at 5 mg/kg, po; type: ADME, organism-based; design: dose 5 mg/kg, route oral; conditions: in vivo
[12] = Cmax in mouse at 5 mg/kg, po; type: ADME, organism-based; design: dose 5 mg/kg, route oral; conditions: in vivo
Mus musculus [13] = experiment: Antiinflammatory activity against ovalbumin-induced allergic lung inflammation BALB/c mouse model assessed as reduction in total blood cells in brochoalveolar lavage fluid at 5 mg/kg, po qd administered on day 29 to 31 post ovalbumin challenge measured 8 hrs post last challenge relative to vehicle-treated control; type: functional
Procedure, shortened: (§3)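 Balb/c mice sensitized with ovalbumin by IP injection on days 1 and 14, then challenged intranasally with 100 μg ovalbumin on days 29, 30 and 31. Compound in saline given orally starting 30 min before each challenge; groups of six mice. Sham groups were saline-sensitized and allergen-challenged. BAL taken 8 h after the last challenge, with differential cell counts on slides.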

Mus musculus [14] = experiment: Antiinflammatory activity against ovalbumin-induced allergic lung inflammation BALB/c mouse model assessed as reduction in total blood cells in brochoalveolar lavage fluid at 1 mg/kg, po qd administered on day 29 to 31 post ovalbumin challenge measured 8 hrs post last challenge relative to vehicle-treated control; type: functional; procedure, shortened: as §3
Mus musculus [15] = experiment: Antiinflammatory activity against ovalbumin-induced allergic lung inflammation BALB/c mouse model assessed as reduction in neutrophils in brochoalveolar lavage fluid at 5 mg/kg, po qd administered on day 29 to 31 post ovalbumin challenge measured 8 hrs post last challenge relative to vehicle-treated control; type: functional; conditions: Bronchoalveolar lavage; procedure, shortened: as §3
Mus musculus [16] = experiment: Antiinflammatory activity against ovalbumin-induced allergic lung inflammation BALB/c mouse model assessed as reduction in neutrophils in brochoalveolar lavage fluid at 1 mg/kg, po qd administered on day 29 to 31 post ovalbumin challenge measured 8 hrs post last challenge relative to vehicle-treated control; type: functional; conditions: Bronchoalveolar lavage; procedure, shortened: as §3
Mus musculus [17] = experiment: Antiinflammatory activity against ovalbumin-induced allergic lung inflammation BALB/c mouse model assessed as reduction in eosinophils in brochoalveolar lavage fluid at 1 mg/kg, po qd administered on day 29 to 31 post ovalbumin challenge measured 8 hrs post last challenge relative to vehicle-treated control; type: functional; procedure, shortened: as §3
Mus musculus [18] = experiment: Antiinflammatory activity against ovalbumin-induced allergic lung inflammation BALB/c mouse model assessed as reduction in eosinophils in brochoalveolar lavage fluid at 5 mg/kg, po qd administered on day 29 to 31 post ovalbumin challenge measured 8 hrs post last challenge relative to vehicle-treated control; type: functional, organism-based; design: dose 5 mg/kg; procedure, shortened: as §3
[19] = biological target: T2, Neuronal acetylcholine receptor subunit alpha-7; conditions: 300 uM
[20] = biological target: T1, Neuronal acetylcholine receptor; alpha4/beta2; experiment: Inhibition of human alpha4beta2 nAChR by binding assay
Mus musculus [21] = experiment: Antiinflammatory activity against ovalbumin-induced allergic lung inflammation BALB/c mouse model assessed as reduction in neutrophils in brochoalveolar lavage fluid at 1 mg/kg, po bid administered on day 29 to 31 post ovalbumin challenge measured 8 hrs post last challenge relative to vehicle-treated control; type: functional; conditions: Bronchoalveolar lavage; procedure, shortened: as §3
Mus musculus [22] = experiment: Antiinflammatory activity against ovalbumin-induced allergic lung inflammation BALB/c mouse model assessed as reduction in eosinophils in brochoalveolar lavage fluid at 1 mg/kg, po bid administered on day 29 to 31 post ovalbumin challenge measured 8 hrs post last challenge relative to vehicle-treated control; type: functional; procedure, shortened: as §3
hERG (KCNH2) = hERG (KCNH2) (Homo sapiens, UniProt Q12809); experiment: Inhibition of human ERG at 1 uM by whole-cell voltage clamp assay
Sequence of hERG (KCNH2) (Q12809 whole entry): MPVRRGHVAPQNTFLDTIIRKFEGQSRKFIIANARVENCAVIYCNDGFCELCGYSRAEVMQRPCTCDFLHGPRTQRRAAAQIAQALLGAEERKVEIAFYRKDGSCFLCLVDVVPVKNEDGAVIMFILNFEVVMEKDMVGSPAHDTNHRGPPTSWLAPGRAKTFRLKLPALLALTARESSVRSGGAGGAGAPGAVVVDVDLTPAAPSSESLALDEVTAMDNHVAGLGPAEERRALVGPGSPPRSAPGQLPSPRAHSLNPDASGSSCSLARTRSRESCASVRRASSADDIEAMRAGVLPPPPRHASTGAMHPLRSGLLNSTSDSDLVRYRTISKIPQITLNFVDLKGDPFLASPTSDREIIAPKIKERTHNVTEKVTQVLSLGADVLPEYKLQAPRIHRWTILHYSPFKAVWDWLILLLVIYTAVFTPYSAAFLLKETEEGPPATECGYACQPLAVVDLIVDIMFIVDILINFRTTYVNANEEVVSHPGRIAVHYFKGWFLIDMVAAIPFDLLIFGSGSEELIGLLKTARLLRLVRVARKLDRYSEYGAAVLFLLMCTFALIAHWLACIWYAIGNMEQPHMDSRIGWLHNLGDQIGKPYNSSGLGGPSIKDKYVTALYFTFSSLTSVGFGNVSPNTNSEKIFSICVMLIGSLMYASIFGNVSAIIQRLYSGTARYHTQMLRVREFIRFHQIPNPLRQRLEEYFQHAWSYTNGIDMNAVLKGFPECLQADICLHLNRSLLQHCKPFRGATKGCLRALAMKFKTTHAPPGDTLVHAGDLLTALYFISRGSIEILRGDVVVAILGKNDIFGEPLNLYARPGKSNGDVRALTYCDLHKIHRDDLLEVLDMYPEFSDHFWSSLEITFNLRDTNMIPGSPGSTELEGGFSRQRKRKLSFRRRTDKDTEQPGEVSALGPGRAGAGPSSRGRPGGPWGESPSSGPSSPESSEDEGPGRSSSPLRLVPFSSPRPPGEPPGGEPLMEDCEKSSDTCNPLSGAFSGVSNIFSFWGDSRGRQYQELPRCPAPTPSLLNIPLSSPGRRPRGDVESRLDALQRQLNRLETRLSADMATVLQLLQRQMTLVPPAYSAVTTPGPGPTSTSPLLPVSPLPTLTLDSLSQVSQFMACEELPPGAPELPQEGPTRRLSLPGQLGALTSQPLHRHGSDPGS

Mus musculus [23] = experiment: Antiinflammatory activity against ovalbumin-induced allergic lung inflammation BALB/c mouse model assessed as reduction in total blood cells in brochoalveolar lavage fluid at 10 mg/kg, po bid administered on day 29 to 31 post ovalbumin challenge measured 8 hrs post last challenge relative to vehicle-treated control; type: functional, organism-based; design: dose 10 mg/kg; procedure, shortened: as §3
Mus musculus [24] = experiment: Antiinflammatory activity against ovalbumin-induced allergic lung inflammation BALB/c mouse model assessed as reduction in neutrophils in brochoalveolar lavage fluid at 10 mg/kg, po bid administered on day 29 to 31 post ovalbumin challenge measured 8 hrs post last challenge relative to vehicle-treated control; type: functional, organism-based; design: dose 10 mg/kg; conditions: Bronchoalveolar lavage; procedure, shortened: as §3
Mus musculus [25] = experiment: Antiinflammatory activity against ovalbumin-induced allergic lung inflammation BALB/c mouse model assessed as reduction in eosinophils in brochoalveolar lavage fluid at 10 mg/kg, po bid administered on day 29 to 31 post ovalbumin challenge measured 8 hrs post last challenge relative to vehicle-treated control; type: functional, organism-based; design: dose 10 mg/kg; procedure, shortened: as §3
[26] = biological target: T1, Neuronal acetylcholine receptor; alpha4/beta2; experiment: Inhibition of human alpha4beta2 nAChR at 10 uM by binding assay

Structure (SMILES)	IC50 [2] [nM]	inhibition [5] [%]	inhibition [6] [%]	inhibition at 10 µM (CYP1A2) [%]	inhibition at 10 µM (CYP2C9) [%]	inhibition at 10 µM (CYP2C19) [%]	inhibition at 10 µM (CYP2D6) [%]	inhibition at 10 µM (CYP3A4) [%]	inhibition at 1 µM (hERG (KCNH2)) [%]	inhibition [26] [%]	other results
c1cncc(OC[C@@H]2CCN2)c1											Ki [1]: 0.052 nM
Cl.c1cncc(OC[C@H]2CNCCN2c2nc3ncccc3o2)c1	5.5	1	43	25	22	9	1	5			EC50 [3]: 200 nM; Activity [4]: inactive; inhibition [7]: 50%; half-life [8]: 19 min; clearance [9]: 72 mL/min/kg; bioavailability [10]: 50%; half-life [11]: 98 min; Cmax [12]: 2530 nM; inhibition in vivo at 5 mg/kg (Mus musculus [13]): 60%; inhibition in vivo at 1 mg/kg (Mus musculus [14]): 60%; inhibition in vivo at 5 mg/kg (Mus musculus [15]): 78%; inhibition in vivo at 1 mg/kg (Mus musculus [16]): 90%; inhibition in vivo at 1 mg/kg (Mus musculus [17]): 64%; inhibition (Mus musculus [18]): inactive; Emax [19]: 85%; IC50 [20]: 58 nM
COc1ccc(NC(=O)N2CCNC[C@H]2COc2cccnc2)cc1	18000	2	7								inhibition (Mus musculus [21]): inactive; inhibition (Mus musculus [22]): inactive
COc1ccc(NC(=O)N2CCNCC2COc2cccnc2)cc1 (racemic)	60	-8	23	11	14	17	0	7	15	33	inhibition (Mus musculus [23]): Active; inhibition (Mus musculus [24]): Active; inhibition (Mus musculus [25]): Active
O=C(Nc1ccc(Br)cc1F)N1CCNCC1COc1cccnc1 (racemic)	42	7	47	13	7	32	41	58	18	30	
COc1ccc(NC(=O)N2CCNCC2COc2cccnc2)cc1Cl (racemic)	45	17	40	20	10	47	25	66	17	23	
Cc1cc(NC(=O)N2CCNCC2COc2cccnc2)ccc1Br (racemic)	14	23	80	48	21	51	85	80	27	15	
